# Source: ChEMBL document CHEMBL6177920, “Natural product-inspired [3 + 2] cycloaddition-based spirooxindoles as dual anticancer agents: synthesis, characterization, and biological evaluation by in vitro and in silico methods” (RSC Med Chem, 2025)
# Activity calls are given as the source filed them. No cut-off for these calls is given here.
# Experiments:
# HCT-15 [1] = assay: Induction of cell cycle arrest in human HCT-15 cells assessed as decrease in cells at G0/G1 phase at 50 to 200 uM; assay type: functional, cell-based; conditions: dose 50-200 µM
# How it was run: (§1)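 MDA-MB-468 or HCT 15 cells were seeded at 2 × 10^5 per 2 mL well in 6-well plates and exposed for 48 h to 50, 100 or 200 µM, with DMSO as control. Cells were trypsinized, spun 300×g for 5 min at 25 °C and fixed in cold 70% ethanol (30 min, ice). RNase A (100 µM, 4 h) was added, then PI (stock 50 µM, 10 min, RT). Phase distribution (sub-G0/G1, G0/G1, S, G2/M) was read by flow cytometry.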
# MDA-MB-468 [2] = assay: Induction of apoptosis in human MDA-MB-468 cells assessed as increase in caspase 3 activity at 62.5 to 1000 uM; assay type: functional, cell-based; conditions: dose 62.5-1000 µM
# How it was run: (§2)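 Cells were plated at 5 × 10^5 per 2 mL in 6-well plates and held overnight at 37 °C in CO2. They were then treated for 24 h at 37 °C, with MDA-MB-468 at 62.5–1000 µM and HCT 15 at 62.5–2000 µM. Cells were trypsinized, fixed 30 min at −20 °C in cold 70% ethanol, PBS-washed and labelled with anti-caspase-3/7 antibody (30 min, dark, RT). Flow cytometry (FL1) gave % caspase-3-expressing cells, triplicate, mean ± SD.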
# MDA-MB-468 [3] = assay: Induction of apoptosis in human MDA-MB-468 cells assessed as cell death by measuring red signals by acridine orange/EtBr staining based analysis; assay type: functional; conditions: read-out: LD50 (the source's name)
# How it was run: (§3)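 Cells seeded 0.3 × 10^6/well and grown about 36 h. Exposed 48 h to 250, 500 and 1000 µM (MDA-MB-468) or 500, 1000 and 2000 µM (HCT 15); 0.5% DMSO control. Trypsinized, stained 5 min with EtBr (100 µM) plus acridine orange (100 µM). Fluorescence microscopy counted green live versus orange dead cells, reported as % dead cells.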
# MDA-MB-468 [4] = assay: Induction of apoptosis in human MDA-MB-468 cells assessed as increase in caspase 3 activity; assay type: functional, cell-based
# How it was run: (§4)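 Cells seeded 5 × 10^5/2 mL and incubated overnight at 37 °C. Treated 24 h at 37 °C with 62.5–1000 µM (MDA-MB-468) or 62.5–2000 µM (HCT 15), then a further 24 h incubation step. Trypsinized, fixed in cold 70% ethanol 30 min at −20 °C, PBS-washed, stained 30 min in the dark at room temperature with anti-caspase-3/7 antibody. FACS on FL1 gave % caspase-3 cells; mean ± SD of triplicates.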
# MDA-MB-468 [5] = assay: Induction of cell cycle arrest in human MDA-MB-468 cells assessed as decrease in cells at G0/G1 phase at 100 to 200 uM; assay type: functional, cell-based; conditions: dose 100-200 µM; how it was run: as §1
# HCT-15 [6] = assay: Antiproliferative activity against human HCT-15 cells assessed as inhibition of cell proliferation incubated for 24 to 72 hrs by SRB assay; assay type: functional, cell-based
# How it was run: (§5)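 Cells seeded 1 × 10^4/well in DMEM + 10% FBS, incubated overnight at 37 °C, 5% CO2. Treated with serial dilutions, 62.5–1000 µM for MDA-MB-468 and 62.5–2000 µM for HCT 15, for 24, 48 and 72 h. DMSO 0.5% in the 2x working stock. Sulforhodamine-B read-out, % inhibition = (control − sample)/control × 100. Triplicate experiments, ≥4 replicates per concentration.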
# HCT-15 [7] = assay: Induction of apoptosis in human HCT-15 cells assessed as decrease in caspase 3 activity at 2000 uM; assay type: functional, cell-based; how it was run: as §2
# HCT-15 [8] = assay: Induction of cell cycle arrest in human HCT-15 cells assessed as accumulation of cells at G2/M phase at 200 uM (reference value: 12.25 %); assay type: functional; conditions: time 48 hrs
# MDA-MB-468 [9] = assay: Induction of cell cycle arrest in human MDA-MB-468 cells assessed as decrease in cells at S phase at 50 to 200 uM; assay type: functional, cell-based; conditions: dose 50-200 µM; how it was run: as §1
# MDA-MB-468 [10] = assay: Induction of cell cycle arrest in human MDA-MB-468 cells assessed as decrease in cells at G2/M phase at 50 to 200 uM; assay type: functional, cell-based; conditions: dose 50-200 µM; how it was run: as §1
# HCT-15 [11] = assay: Induction of apoptosis in human HCT-15 cells assessed as cell death by measuring red signals by acridine orange/EtBr staining based analysis; assay type: functional; conditions: read-out: LD50 (the source's name); how it was run: as §3
# HCT-15 [12] = assay: Induction of apoptosis in human HCT-15 cells assessed as decrease in caspase 3 activity; assay type: functional, cell-based; how it was run: as §4
# MDA-MB-468 [13] = assay: Induction of cell cycle arrest in human MDA-MB-468 cells assessed as increase in cells at sub G0/G1 phase at 200 uM (reference value: 1.78 %); assay type: functional; how it was run: as §1
# MDA-MB-468 [14] = assay: Antiproliferative activity against human MDA-MB-468 cells assessed as inhibition of cell proliferation incubated for 24 to 72 hrs by SRB assay; assay type: functional, cell-based; how it was run: as §5
# MDA-MB-468 [15] = assay: Induction of cell cycle arrest in human MDA-MB-468 cells assessed as increase in cells at G0/G1 phase at 50 uM; assay type: functional, cell-based; how it was run: as §1
# HCT-15 [16] = assay: Induction of cell cycle arrest in human HCT-15 cells assessed as decrease in cells at S phase at 50 to 200 uM; assay type: functional, cell-based; conditions: dose 50-200 µM; how it was run: as §1
# HCT-15 [17] = assay: Induction of cell cycle arrest in human HCT-15 cells assessed as decrease in cells at G2/M phase at 100 uM; assay type: functional, cell-based
# How it was run: (§6)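 HCT 15 cells at 2 × 10^5/2 mL/well treated 48 h with 50, 100 or 200 µM, with DMSO control. Trypsinized, centrifuged 300 × g for 5 min, fixed 30 min in cold 70% ethanol on ice. Treated with RNase A 4 h, then propidium iodide 10 min at room temperature. Flow cytometry gave % sub-G0/G1, G0/G1, S and G2/M.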
# HCT-15 [18] = assay: Induction of cell cycle arrest in human HCT-15 cells assessed as decrease in cells at sub G0/G1 phase at 100 uM; assay type: functional, cell-based; how it was run: as §6
# HCT-15 [19] = assay: Induction of cell cycle arrest in human HCT-15 cells assessed as decrease in cells at G0/G1 phase at 100 uM; assay type: functional, cell-based; how it was run: as §6
# HCT-15 [20] = assay: Induction of cell cycle arrest in human HCT-15 cells assessed as decrease in cells at S phase at 100 uM; assay type: functional, cell-based; how it was run: as §6
# MCF7 = assay: Induction of cell cycle arrest in human MCF7 cells assessed as increase in cells at sub G0/G1 phase at 200 uM incubated for 48 hrs by flow cytometric analysis (reference value: 2.57 %); assay type: functional
# HCT-15 [21] = assay: Induction of cell cycle arrest in human HCT-15 cells assessed as reduction in S phase at 200 uM; assay type: functional, cell-based; how it was run: as §6
# HCT-15 [22] = assay: Induction of cell cycle arrest in human HCT-15 cells assessed as decrease in cells at G2/M phase at 200 uM; assay type: functional, cell-based; how it was run: as §6
# HCT-15 [23] = assay: Induction of cell cycle arrest in human HCT-15 cells assessed as reduction in G0/G1 phase at 200 uM; assay type: functional, cell-based; how it was run: as §6
smiles,measurement,setting,value
CCOc1ccc([C@@H]2C3CSCN3[C@]3(C(=O)Nc4ccccc43)[C@H]2C(=O)c2ccc(C)cc2)cc1OC (stereo not given in full),Activity,HCT-15 [1],Active
same,Activity,MDA-MB-468 [2],Active
same,CC50,MDA-MB-468 [3],281 µM
same,IC50,MDA-MB-468 [4],407 µM
same,Activity,MDA-MB-468 [5],Active
same,IC50,HCT-15 [6],274 µM
same,Activity,HCT-15 [7],inactive
same,Activity,HCT-15 [8],43.5%
same,Activity,MDA-MB-468 [9],Active
same,Activity,MDA-MB-468 [10],Active
same,CC50,HCT-15 [11],312 µM
same,IC50,HCT-15 [12],365 µM
same,Activity,MDA-MB-468 [13],44.5%
same,IC50,MDA-MB-468 [14],361 µM
same,Activity,MDA-MB-468 [15],inactive
same,Activity,HCT-15 [16],Active
O=c1[nH]cc(F)c(=O)[nH]1 [FLUOROURACIL],Activity,HCT-15 [17],Active
same,CC50,MDA-MB-468 [3],495 µM
same,Activity,HCT-15 [18],inactive
same,IC50,MDA-MB-468 [4],495 µM
same,IC50,HCT-15 [6],579 µM
same,Activity,HCT-15 [19],Active
same,CC50,HCT-15 [11],426 µM
same,Activity,HCT-15 [20],Active
same,IC50,HCT-15 [12],426 µM
same,IC50,MDA-MB-468 [14],551 µM
C=C1CC[C@H](O)C/C1=C/C=C1\CCC[C@]2(C)[C@@H]([C@H](C)CCCC(C)C)CC[C@@H]12 [CHOLECALCIFEROL],Activity,MCF7,46.66%
same,Activity,HCT-15 [21],Active
same,Activity,HCT-15 [22],Active
same,Activity,HCT-15 [23],Active
